Data published in ChEMBL document CHEMBL3751740, “New MKLP-2 inhibitors in the paprotrain series: Design, synthesis and biological evaluations” (Bioorg Med Chem, 2016).
Calls of active or inactive are those of the source. No cut-off for these calls is given here.

Tests used:
[1] = target: T1, Kinesin-like protein KIF20A (Homo sapiens, UniProt O95235); experiment: Inhibition of N-terminal MKLP2 (56 to 505 residues) ATPase basal activity isolated from human hepatocellular carcinoma cells by pyruvate kinase/lactate dehydrogenase enzyme linked assay
T1 sequence (O95235 whole entry): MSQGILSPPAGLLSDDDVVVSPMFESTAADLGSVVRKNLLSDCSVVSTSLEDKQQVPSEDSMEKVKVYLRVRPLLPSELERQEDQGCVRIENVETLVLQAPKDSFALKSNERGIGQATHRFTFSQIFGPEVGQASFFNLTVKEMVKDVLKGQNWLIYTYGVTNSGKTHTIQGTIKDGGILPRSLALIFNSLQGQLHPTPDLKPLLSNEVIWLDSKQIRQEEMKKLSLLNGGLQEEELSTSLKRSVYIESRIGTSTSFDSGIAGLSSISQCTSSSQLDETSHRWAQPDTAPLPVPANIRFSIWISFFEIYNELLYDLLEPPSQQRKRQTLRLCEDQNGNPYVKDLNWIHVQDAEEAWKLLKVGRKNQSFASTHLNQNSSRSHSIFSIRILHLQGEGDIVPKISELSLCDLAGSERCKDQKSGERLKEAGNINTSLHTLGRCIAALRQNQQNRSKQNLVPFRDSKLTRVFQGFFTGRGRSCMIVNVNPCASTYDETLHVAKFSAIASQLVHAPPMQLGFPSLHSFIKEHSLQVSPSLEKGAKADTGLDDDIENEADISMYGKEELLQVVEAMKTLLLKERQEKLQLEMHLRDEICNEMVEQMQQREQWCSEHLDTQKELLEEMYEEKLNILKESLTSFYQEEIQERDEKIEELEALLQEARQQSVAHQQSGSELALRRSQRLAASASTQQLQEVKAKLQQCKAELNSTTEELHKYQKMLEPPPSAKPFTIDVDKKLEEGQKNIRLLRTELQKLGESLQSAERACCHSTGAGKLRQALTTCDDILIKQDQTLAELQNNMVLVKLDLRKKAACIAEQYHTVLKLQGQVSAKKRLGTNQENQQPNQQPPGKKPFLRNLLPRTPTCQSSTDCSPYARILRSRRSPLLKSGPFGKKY

[2] = target: T1, Kinesin-like protein KIF20A; experiment: Inhibition of microtubule-stimulated N-terminal MKLP-2 (56 to 505 residues) ATPase activity isolated from human hepatocellular carcinoma cells by pyruvate kinase/lactate dehydrogenase enzyme linked assay
Ovis aries [3] = organism: Ovis aries; experiment: (§1) Inhibition of sheep brain tubulin polymerization by UV spectrophotometric analysis; set-up: concentration or dose not given beside the values
How it was run: (§2)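 Tubulin purified from sheep brain by two assembly/disassembly cycles, about 2–3 mg/mL in 0.1 M MES, 0.5 mM MgCl2, 1 mM EGTA, 1 mM GTP, pH 6.6. Compound in DMSO added at 0 °C, then moved to a 37 °C thermostated cell. Assembly followed by turbidity at 350 nm for a few min.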

Ovis aries [4] = organism: Ovis aries; experiment: Induction of sheep brain microtubule disassembly by UV spectrophotometric analysis
How it was run: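 Sheep brain tubulin, purified by two assembly/disassembly cycles and held in MES buffer with GTP at pH 6.6, was polymerized at 37 °C for 10 min. Compound was then added to the MTs at 0 °C and depolymerization was followed over the next few minutes by turbidity at 350 nm.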

KB [5] = experiment: Growth inhibition of human KB cells at 10 uM after 72 hrs by MTS assay; type: functional; conditions: for inhibition of growth at 10 µM: read-out: GI
How it was run: (§3)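 KB cells were grown in DMEM with 25 mM glucose and 10% FCS at 37 °C, 5% CO2, and seeded at 500 cells/well. 24 h later, compound in DMSO (1% final) was added at 10 µM or 1 µM for 72 h; controls received DMSO alone. Runs were in duplicate. Viable cells were read with MTS at 490 nm.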

KB [6] = experiment: Growth inhibition of human KB cells at 1 uM after 72 hrs by MTS assay; type: functional; conditions: for inhibition of growth at 1 µM: read-out: GI; how it was run: as §3
[7] = as §1; set-up: species or system Ovis aries; how it was run: as §2
Ovis aries [8] = organism: Ovis aries; experiment: Inhibition of sheep brain microtubule disassembly by UV spectrophotometric analysis; set-up: concentration or dose not given beside the values
KB [9] = experiment: Growth inhibition of human KB cells after 72 hrs by MTS assay; type: functional

SMILES	IC50 [1]	IC50 [2]	inhibition (Ovis aries [3])	Activity (Ovis aries [4])	inhibition of growth at 10 µM (KB [5]) [%]	inhibition of growth at 1 µM (KB [6]) [%]	inhibition (Ovis aries [3]; concentration not given here) [%]	growth inhibition (GI) (KB [6])	IC50 [7] [µM]	Activity (Ovis aries [8]) [%]	GI50 (KB [9]) [µM]	growth inhibition (GI) (KB [5])
COc1cc(/C=C(\C#N)c2c[nH]c3ccccc23)cc(OC)c1OC	Not Active	Not Active	inactive	inactive	81	6	–	–	–	–	–	–
COc1ccc2c(c1)c(/C(C#N)=C/c1cccnc1)cn2C(C)=O	Not Active	Not Active	inactive	inactive	74	–	–	–	–	–	–	–
COc1cc(OC)c(OC)cc1/C=C(\C#N)c1c[nH]c2ccccc12	Not Active	Not Active	–	inactive	100	40	32	–	–	–	–	–
N#C/C(=C\c1cccc(Cl)c1)c1c[nH]c2ccccc12	–	–	inactive	inactive	94	19	–	–	–	–	–	–
COc1ccc2[nH]cc(/C(C#N)=C/C=C/c3cccnc3)c2c1	Not Active	Not Active	–	inactive	10	–	11	–	–	–	–	–
N#C/C(=C\c1ccc(C(F)(F)F)cc1)c1c[nH]c2ccccc12	Not Active	Not Active	–	inactive	87	–	57	inactive	–	–	–	–
COc1ccc(/C=C(\C#N)c2c[nH]c3ccccc23)cc1OC	Not Active	Not Active	–	inactive	99	25	62	–	20	–	–	–
N#C/C(=C\c1cccnc1)c1c[nH]c2ncccc12	–	–	–	inactive	100	29	19	–	–	–	–	–
N#C/C(=C\c1ccc(F)cc1)c1c[nH]c2ccccc12	–	–	–	inactive	84	–	22	inactive	–	–	–	–
N#C/C(=C\c1cccnc1)c1c(-c2ccsc2)[nH]c2ccccc12	Not Active	Not Active	–	inactive	99	12	70	–	9.2	–	–	–
COc1ccc(/C=C(\C#N)c2c[nH]c3ccccc23)c(OC)c1	Not Active	Not Active	–	inactive	99	35	76	–	12	–	–	–
COc1cc(/C=C(\C#N)c2c[nH]c3ccccc23)cc(OC)c1O	Not Active	Not Active	–	–	95	59	22	–	–	47	–	–
COc1cc2c(c(OC)c1OC)-c1ccc(OC)c(=O)cc1[C@@H](NC(C)=O)CC2 [COLCHICINE]	Not Active	Not Active	–	–	–	–	–	–	–	–	0.0042	–
COc1cc(/C=C(\C#N)c2c[nH]c3ccccc23)cc(OC)c1	–	–	–	–	96	31	31	–	–	11	–	–
CC(=O)O[C@@]12CO[C@@H]1C[C@H](O)[C@@]1(C)C(=O)[C@H](O)C3=C(C)[C@@H](OC(=O)[C@H](O)[C@@H](NC(=O)OC(C)(C)C)c4ccccc4)C[C@@](O)([C@@H](OC(=O)c4ccccc4)[C@H]21)C3(C)C [DOCETAXEL ANHYDROUS]	Not Active	Not Active	–	–	–	–	–	–	–	–	0.00013	–
COc1cccc(/C=C(\C#N)c2c[nH]c3ccccc23)c1OC	Not Active	Not Active	inactive	inactive	100	2	–	–	–	–	–	–
CSc1ccc(/C=C(\C#N)c2c[nH]c3ccccc23)cc1	Not Active	Not Active	inactive	inactive	98	–	–	inactive	–	–	–	–
N#CC(Cc1cccnc1)c1c[nH]c2ccccc12 (stereo not given)	–	–	–	–	5	–	16	–	–	21	–	–
N#C/C(=C\c1cccnc1)c1c(-c2ccccc2)[nH]c2ccccc12	Not Active	Not Active	–	–	93	–	33	inactive	–	13	–	–
COc1cccc(/C=C(\C#N)c2c[nH]c3ccccc23)c1	Not Active	Not Active	–	–	89	–	37	inactive	–	38	–	–
N#C/C(=C\c1ccc(Cl)cc1)c1c[nH]c2ccccc12	–	–	–	inactive	78	–	13	–	–	–	–	–
COc1ccc2[nH]cc(C(C#N)c3cccnc3)c2c1 (stereo not given)	Not Active	Not Active	inactive	inactive	45	–	–	–	–	–	–	–
N#C/C(=C\c1c[nH]c2ccccc12)c1cccnc1	–	–	–	inactive	23	–	45	–	–	–	–	–
COc1cc(OC)c(/C=C(\C#N)c2c[nH]c3ccccc23)c(OC)c1	Not Active	Not Active	inactive	–	83	–	–	inactive	–	13	–	–
CC(=O)O[C@H]1C(=O)[C@@]2(C)[C@H]([C@H](OC(=O)c3ccccc3)[C@]3(O)C[C@H](OC(=O)[C@H](O)[C@@H](NC(=O)c4ccccc4)c4ccccc4)C(C)=C1C3(C)C)[C@]1(OC(C)=O)CO[C@@H]1C[C@@H]2O [PACLITAXEL]	Not Active	Not Active	–	–	–	–	–	–	1	–	0.001	–
COc1cccc2c(/C(C#N)=C/c3cccnc3)c[nH]c12	Not Active	Not Active	inactive	inactive	85	–	–	inactive	–	–	–	–
COc1ccc2c(c1)c(/C(C#N)=C/c1cccnc1)cn2C	Not Active	Not Active	–	–	33	–	53	–	115	15	–	–
COc1ccc2[nH]cc(C(=O)/C(C#N)=C/c3cccnc3)c2c1	Not Active	Not Active	inactive	–	27	–	–	–	–	14	–	–
COc1ccc2[nH]c(C)c(/C(C#N)=C/c3cccnc3)c2c1	–	–	inactive	inactive	69	–	–	–	–	–	–	–
COc1ccc2[nH]cc(/C(=C/C#N)Cc3cccnc3)c2c1	Not Active	Not Active	–	inactive	–	–	33	–	–	–	–	inactive
